From publication PMC2662489 (Biochemical Journal, 2009)
Like-named read-outs stand apart in the source and are kept apart here. One block for each compound: values may come before it.

Columns and labels:
MsbA-MIANS [1] = target: T1, MsbA-MIANS (Escherichia coli, UniProt P60752); assay: MIANS fluorescence quenching titration of MsbA-MIANS; format: binding; details: for Concentration-dependent quenching of MIANS fluorescence: titration of MsbA-MIANS with negatively charged drugs
MsbA-MIANS [2] = target: T1, MsbA-MIANS; assay: Dual sequential titration of MsbA-MIANS fluorescence quenching; format: binding; details: for Effect of lipid A pre-binding on ligand binding affinity (in words): ATP at 10 °C, daunorubicin and p[NH]ppA at 23 °C; for Binding affinity of drug after prior binding of nucleotide (in words): ATP bound first, results not shown
Summary of the method: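 MIANS-labelled MsbA (100 μg/ml) was prepared by labelling with 10 μM MIANS, quenching with DTE and dialysing. It was held in 100 mM Hepes, 50 mM NaCl, 5 mM MgCl2, 0.05% DM, pH 7.5, at 23 °C, or 10 °C for ATP to prevent hydrolysis. […] Data were fitted to a single-site model for Kd and ΔFmax.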

MsbA [3] = target: T2, MsbA (Escherichia coli, UniProt P60752); assay: ATPase activity assay; format: biochemical; details: ATP 0.05-10 mM, 0.05% DM
T2 sequence (P60752 whole entry): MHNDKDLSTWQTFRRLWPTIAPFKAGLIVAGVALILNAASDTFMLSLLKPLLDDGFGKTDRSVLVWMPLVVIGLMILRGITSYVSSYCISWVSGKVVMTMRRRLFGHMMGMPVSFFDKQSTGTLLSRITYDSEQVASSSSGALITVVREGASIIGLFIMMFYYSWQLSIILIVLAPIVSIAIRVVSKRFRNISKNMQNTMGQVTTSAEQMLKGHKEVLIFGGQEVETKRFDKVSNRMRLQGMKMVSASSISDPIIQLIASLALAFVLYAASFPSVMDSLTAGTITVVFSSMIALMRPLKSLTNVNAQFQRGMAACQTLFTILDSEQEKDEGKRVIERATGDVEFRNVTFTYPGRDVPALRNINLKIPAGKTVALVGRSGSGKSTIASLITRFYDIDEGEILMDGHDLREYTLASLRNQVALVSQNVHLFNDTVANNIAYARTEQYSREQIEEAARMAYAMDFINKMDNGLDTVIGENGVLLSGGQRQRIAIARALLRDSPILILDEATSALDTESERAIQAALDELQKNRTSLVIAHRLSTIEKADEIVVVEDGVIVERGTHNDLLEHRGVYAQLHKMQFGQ
Summary of the method: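 Purified His-tagged MsbA (~100 μg/ml in 0.05% (w/v) DM) assayed colorimetrically for free Pi liberated from ATP across varied ATP levels. Labelled enzyme was first reacted with 10 μM MIANS for 2 h at 23 °C in the dark. Unreacted MIANS was quenched with 1 mM DTE before the ATPase measurement.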

MsbA [4] = target: T2, MsbA; assay: Modulation of the rate of MsbA labelling by MIANS; format: biochemical
[5] = 23 °C, MsbA 100 μg/ml in 0.05% DM, single-site fit
[6] = Kd, 23 °C, MsbA 100 μg/ml in 0.05% DM, single-site fit
[7] = 10 °C, MsbA 100 μg/ml in 0.05% DM, ligand alone
[8] = 10 °C, titrated after daunorubicin

T1 sequence (P60752 whole entry): as above

Kd (MsbA-MIANS [1]; [5]): 130 ± 60 µM
Maximal quenching (ΔFmax/F0×100) (MsbA-MIANS [1]; [5]): 8.48±0.4%
Compound: Nc1ncnc2c1ncn2[C@@H]1O[C@H](COP(=O)(O)OP(=O)(O)O)[C@@H](O)[C@H]1O [ADP]

Kd (MsbA-MIANS [1]; [5]): 800 ± 200 µM
Maximal quenching (ΔFmax/F0×100) (MsbA-MIANS [1]; [5]): 7.84±0.80%
Compound: Nc1ncnc2c1ncn2[C@@H]1O[C@H](COP(=O)(O)O)[C@@H](O)[C@H]1O [AMP]

Kd (MsbA-MIANS [1]; [6]): 1.82 ± 0.29 µM
Compound: Nc1ncnc2c1ncn2[C@@H]1O[C@H](CO[P@](=O)(O)O[P@](=O)(O)O[P@@](=O)(O)S)[C@@H](O)[C@H]1O [ATP[S], adenosine 5´-[γ-thio]triphosphate]

Kd (MsbA-MIANS [1]; [7]): 3050 ± 430 µM
Kd for ATP binding relative to that of p[NH]ppA (MsbA-MIANS [1]; ATP at 10 °C versus p[NH]ppA at 23 °C): > 7 fold
Kd (MsbA-MIANS [2]; [8]): 950 ± 230 µM
Maximal quenching (ΔFmax/F0×100) (MsbA-MIANS [2]; [8]): 5.45±0.41%
Kd (MsbA-MIANS [2]; 10 °C, titrated after lipid A): 2030 ± 300 µM
Maximal quenching (ΔFmax/F0×100) (MsbA-MIANS [2]; 10 °C, titrated after lipid A): 12.0±0.78%
Effect of lipid A pre-binding on ligand binding affinity (in words) (MsbA-MIANS [2]): relatively unaffected
Km (MsbA [3]; MIANS-labelled MsbA): 410 ± 40 µM
Km (MsbA [3]; unlabelled MsbA): 520 ± 40 µM
Compound: Nc1ncnc2c1ncn2[C@@H]1O[C@H](COP(=O)(O)OP(=O)(O)OP(=O)(O)O)[C@@H](O)[C@H]1O [ATP]

Initial rate of labelling (MsbA [4]): 27.4±2.3 ms^−1
Labelling efficiency (MsbA [4]): 87.2±1.3%
Initial rate of labelling (MsbA [4]; listed as daunorubicin): the most
Maximal quenching (ΔFmax/F0×100) (MsbA-MIANS [1]; [5]): highest quenching
Kd (MsbA-MIANS [1]; 23 °C, MsbA reconstituted into egg PC proteoliposomes): essentially the same
Kd (MsbA-MIANS [1]; Kd, 10 °C, MsbA 100 μg/ml in 0.05% DM, ligand alone): 2.97 ± 0.23 µM
Kd (MsbA-MIANS [1]; [6]): 4.6 ± 0.2 µM
Kd (MsbA-MIANS [1]; Kd, 23 °C, MsbA reconstituted into egg PC proteoliposomes): 4.3 ± 0.79 µM
Reduction in binding affinity after pre-binding of lipid A (MsbA-MIANS [2]; 10 °C): ~2 fold
Effect of lipid A pre-binding on ligand binding affinity (in words) (MsbA-MIANS [2]): did not affect
Binding affinity of drug after prior binding of nucleotide (in words) (MsbA-MIANS [2]): reduced
Kd (MsbA-MIANS [2]; Kd, 10 °C, titrated after ATP): 9.59 ± 0.39 µM
Kd (MsbA-MIANS [2]; Kd, 10 °C, titrated after lipid A): 5.03 ± 0.11 µM
Kd (MsbA-MIANS [2]; Kd, 23 °C, titrated after lipid A): 4.42 ± 0.33 µM
Compound: COc1cccc2c1C(=O)c1c(O)c3c(c(O)c1C2=O)C[C@@](O)(C(C)=O)C[C@@H]3O[C@H]1C[C@H](N)[C@H](O)[C@H](C)O1 [Daunorubicin]

Initial rate of labelling (MsbA [4]): 85.0±3.1 ms^−1
Labelling efficiency (MsbA [4]): 78.8±1.0%
Kd (MsbA-MIANS [1]; [6]): 8.56 ± 0.79 µM
Compound: O=c1c(O)c(-c2ccc(O)c(O)c2)oc2cc(O)cc(O)c12 [Quercetin]

Compound: CC(C)[C@@H]1NC(=O)[C@H](C)OC(=O)[C@@H](C(C)C)NC(=O)[C@@H](C(C)C)OC(=O)[C@H](C(C)C)NC(=O)[C@H](C)OC(=O)[C@@H](C(C)C)NC(=O)[C@@H](C(C)C)OC(=O)[C@H](C(C)C)NC(=O)[C@H](C)OC(=O)[C@@H](C(C)C)NC(=O)[C@@H](C(C)C)OC1=O [Valinomycin]
Initial rate of labelling (MsbA [4]): 66.8±3.4 ms^−1
Labelling efficiency (MsbA [4]): 101±3.2%
Kd (MsbA-MIANS [1]): 0.35 ± 0.04 µM

Initial rate of labelling (MsbA [4]): 71.0±2.6 ms^−1
Labelling efficiency (MsbA [4]): 82.2±3.6%
Kd (MsbA-MIANS [1]; [6]): 1.26 ± 0.09 µM
Compound: COc1ccc(CCN(C)CCCC(C#N)(c2ccc(OC)c(OC)c2)C(C)C)cc1OC (centres unmarked) [Verapamil]

Initial rate of labelling (MsbA [4]): 182±3.4 ms^−1
Labelling efficiency (MsbA [4]): 105±4.5%
Initial rate of labelling (MsbA [4]; listed as vinblastine): affected the least
Kd (MsbA-MIANS [1]; [6]): 1.2 ± 0.14 µM
Binding affinity of drug after prior binding of nucleotide (in words) (MsbA-MIANS [2]): reduced
Compound: CC[C@]1(O)C[C@@H]2CN(CCc3c([nH]c4ccccc34)[C@@](C(=O)OC)(c3cc4c(cc3OC)N(C)[C@H]3[C@@](O)(C(=O)OC)[C@H](OC(C)=O)[C@]5(CC)C=CCN6CC[C@]43[C@@H]65)C2)C1 [Vinblastine]

Concentration-dependent quenching of MIANS fluorescence (MsbA-MIANS [1]): No concentration-dependent quenching
Compound: CC1(C)S[C@@H]2[C@H](NC(=O)[C@H](N)c3ccccc3)C(=O)N2[C@H]1C(=O)O [ampicillin]

Concentration-dependent quenching of MIANS fluorescence (MsbA-MIANS [1]): No concentration-dependent quenching
Compound: O=C(O)c1cn(C2CC2)c2cc(N3CCNCC3)c(F)cc2c1=O [ciprofloxacin]

Concentration-dependent quenching of MIANS fluorescence (MsbA-MIANS [1]): No concentration-dependent quenching
Compound: CCn1cc(C(=O)O)c(=O)c2cc(F)c(N3CCNCC3)cc21 [norfloxacin]

Concentration-dependent quenching of MIANS fluorescence (MsbA-MIANS [1]): No concentration-dependent quenching
Compound: CC1COc2c(N3CCN(C)CC3)c(F)cc3c(=O)c(C(=O)O)cn1c23 (centres unmarked) [ofloxacin]

Kd (MsbA-MIANS [1]; [5]): 470 ± 30 µM
Kd (MsbA-MIANS [2]; 23 °C, titrated after lipid A): 650 ± 80 µM
Maximal quenching (ΔFmax/F0×100) (MsbA-MIANS [2]; 23 °C, titrated after lipid A): 23.2±1.2%
Effect of lipid A pre-binding on ligand binding affinity (in words) (MsbA-MIANS [2]): relatively unaffected
Compound: Nc1ncnc2c1ncn2[C@@H]1O[C@H](COP(=O)(O)OP(=O)(O)NP(=O)(O)O)[C@@H](O)[C@H]1O [p[NH]ppA, adenosine 5′-[β,γ-imido]triphosphate]

Labelling efficiency (MsbA [4]; 23 °C, MIANS:MsbA stoichiometry after 2000 s, drug at ~5-fold its Kd (2-40 μM)): 118±9.2%
Maximal quenching (ΔFmax/F0×100) (MsbA-MIANS [1]; [7]): 6.02±0.11%
Increase of ΔFmax for quenching when daunorubicin was bound first (MsbA-MIANS [2]): 2 fold
Reduction of binding affinity when ATP was pre-bound (MsbA-MIANS [2]; 10 °C): ~8 fold
Maximal quenching (ΔFmax/F0×100) (MsbA-MIANS [2]; 10 °C, titrated after ATP): 17.7±1.0%
Maximal quenching (ΔFmax/F0×100) (MsbA-MIANS [2]; [8]): 7.31±0.50%
Reduction of binding affinity when p[NH]ppA was pre-bound (MsbA-MIANS [2]; 23 °C): ~3 fold
Maximal quenching (ΔFmax/F0×100) (MsbA-MIANS [2]; 23 °C, titrated after daunorubicin): 15.7±1.4%
Maximal quenching (ΔFmax/F0×100) (MsbA-MIANS [2]; 23 °C, titrated after p[NH]ppA): 10.9±1.2%
Compound: Lipid A
